Assay results reported in PubChem BioAssay AID463191 (Sanford-Burnham Center for Chemical Genomics, 2010).
Calls of active or inactive are those of the source.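 Rule for the calls: active = compounds whose mean IC50 across repeat dose response tests falls below a set limit; inactive = the rest.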

System: AML12 mouse hepatocytes, BODIPY lipid droplet imaging
Assay: potency against lipid droplet buildup in liver cells – imaging, AML12 mouse hepatocytes, high-content, dose response (AID 463191)
Settings: cells loaded with 100 µM oleic acid
In short: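 System – AML12 mouse hepatocyte cell line, lipid droplet imaging · Reagent – oleic acid at 100 µM final for lipid loading · Compound dosing – 7 doses, 0.5–32 µM, 0.32% DMSO · Schedule – cells grown about 20 h at 37 °C, then overnight compound exposure · Read-out – IC50 from per-cell lipid droplet intensity · Replication – duplicate points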

| SMILES | IC50 |
| --- | --- |
| CCOc1ccc2nc(NC(=O)CSc3nc4ccccc4c(=O)n3Cc3ccco3)sc2c1 | 0.62 µM |
| CCOc1ccc(CCNC(=O)CCc2nc(-c3ccc(OC)cc3)no2)cc1OCC | 0.782 µM |
| CCOc1ccc(C(=O)OCC(=O)Nc2nc(OC)cc(OC)n2)cc1OCC | 1.12 µM |
| CCOc1ccc(CCNC(=O)c2ccc3ccccc3n2)cc1OCC | 1.31 µM |
| COc1ccc(C2(c3ccc(OC)cc3)NC(=O)N(CC(=O)Nc3cc(C)ccc3OC)C2=O)cc1 | < 0.5 µM |
| COc1ccc(CCNC(=O)c2ccc(CNc3nc(=S)[nH]c4ccccc34)cc2)cc1OC | 1.28 µM |
| O=C(NC1CCCc2c1cnn2-c1ccccc1F)c1ccccn1 (centres undefined) | > 32 µM (inactive) |
| CCOc1ccc(C(=O)NCC(=O)NC(C)CCc2ccccc2)cc1OCC (centres undefined) | 0.858 µM |
| COc1ccc(C(C(=O)NC(C)(C)C)N(Cc2ccccc2)C(=O)CCC(=O)Nc2cc(C)on2)cc1 (centres undefined) | 8.98 µM (inactive) |
| CCn1cc(CCCC(=O)NCc2cccc(OC)c2)c2ccccc21 | 6.43 µM (inactive) |
| Cc1ccc(-n2nc3c(=O)n(CC(=O)NCCCc4ccccc4)nc(C)c3c2C)cc1 | 4.24 µM |
| CCOc1ccc(CCNC(=O)Cn2nc(C)c3c(C)n(-c4ccccc4)nc3c2=O)cc1OCC | < 0.5 µM |
| CCOc1ccc(CCNC(=O)C2(c3ccccc3)CC2)cc1OCC | 3.91 µM |
| CCOc1ccc(CCNC(=O)CCOc2cc(C)ccc2C)cc1OCC | < 0.5 µM |
| CCOc1ccc(CCNC(=O)Cn2c(-c3nonc3N)nc3ccccc32)cc1OCC | 0.58 µM |
| CCCCCCn1c(N2CCN(c3ccccc3)CC2)nc2c1c(=O)[nH]c(=O)n2C | 2.46 µM |
| CCC(C(=O)NCc1cccc(C)c1)n1nc(C)c2c(C)n(-c3ccccc3)nc2c1=O (centres undefined) | 6.77 µM (inactive) |
| CCOc1ccc(-c2csc(NNC3=NCCCCC3)n2)cc1 | 1.22 µM |
| COc1ccc(NC(=O)[C@H](C)NC(=O)[C@@H]2Cc3ccccc3CN2C(=O)OC(C)(C)C)cc1 | 7.12 µM (inactive) |
| CC(Sc1nnc(Nc2ccccc2)s1)C(=O)Nc1nc(-c2ccccc2)cs1 (centres undefined) | 5.77 µM (inactive) |
| CCOc1ccccc1NC(=O)CCCNC(=O)c1ccc(Cl)cc1 | 10.7 µM (inactive) |
| CCOc1ccc(CCNC(=O)CCCn2c(=O)c3cccn3c3cccnc32)cc1OCC | 1.88 µM |
| CCOc1ccc(CCNC(=O)COC(=O)c2cccnc2OCC)cc1OCC | 2.29 µM |
| CCOc1ccc(CCNC(=O)Nc2ccccc2C)cc1OCC | 2.03 µM |
| CCOc1cc(CNC(=O)CCCn2c(=O)c3cccn3c3cccnc32)cc(OCC)c1OCC | 0.54 µM |

| SMILES | IC50 |
| --- | --- |
| CCOc1cc2c(cc1OCC)C(c1ccccc1)N(c1ccccc1)C(=O)C2 (centres undefined) | 0.973 µM |
| CCOc1ccc(CCNC(=O)COC(=O)/C=C/c2ccc(OC)c(OC)c2)cc1OCC | 1.5 µM |
| CCOc1ccc(C(C)NC(=O)Cc2ccccc2F)cc1OCC (centres undefined) | 6.25 µM (inactive) |
| CCOc1ccc(CCNC(=O)CN2C(=O)NC(CCSC)C2=O)cc1OCC (centres undefined) | 1.26 µM |
| CCCCCCn1c(SCC(=O)Nc2cc(C)on2)nc2ccccc2c1=O | 0.75 µM |
| Cc1ccc(-n2nc3c(=O)n(C(C)C(=O)NCCc4cccs4)nc(C)c3c2C)cc1 (centres undefined) | 3.22 µM |
| CCOc1ccc(CCNC(=O)c2cc(C)nc3ccccc23)cc1OCC | 6.4 µM (inactive) |
| CCOc1ccc(CC(=O)Nc2ccc(NC(=O)c3ccco3)cc2)cc1OCC | 2.35 µM |
| CCOc1ncccc1C(=O)OC(C)C(=O)Nc1ccc(CC)cc1 (centres undefined) | 2.64 µM |
| Cc1ccc(-n2nc3c(=O)n(CC(=O)NC(C)CCc4ccccc4)nc(C)c3c2C)cc1 (centres undefined) | 0.581 µM |
| CCOc1ccc(CCNC(=O)CN2CCN(Cc3ccc(F)cc3)C2=O)cc1OCC | 1.83 µM |
| O=C(NCc1ccc2c(c1)OCO2)c1cc(-c2ccccc2)c(N2CCOCC2)s1 | 0.715 µM |
| CCCC1(c2ccccc2)NC(=O)N(CC(=O)Nc2cc(C)ccc2OC)C1=O (centres undefined) | > 32 µM (inactive) |
| CC1CC(C)CN(C(=O)c2ccc3c(c2NCCO)C(=O)c2ccccc2C3=O)C1 (centres undefined) | 0.687 µM |
| COc1ccc(C(C(=O)NC(C)(C)C)N(Cc2ccc(C)cc2)C(=O)CCC(=O)Nc2cc(C)on2)cc1 (centres undefined) | 2.3 µM |
| CC(C)COc1cccc(-c2cc(C(=O)Nc3ccon3)c3ccccc3n2)c1 | 3.83 µM |
| CCOc1ccc(CCNC(=O)CS(=O)Cc2nc(-c3ccccc3C)oc2C)cc1OCC (centres undefined) | 5.36 µM (inactive) |
| CCOc1ccc(CCNC(=O)CSc2cc(=O)n(CC)c3ccccc23)cc1OCC | 1.1 µM |
| COc1ccc(CCNC(=O)CN2C(=O)c3cccc4cccc(c34)C2=O)cc1OC | 5.77 µM (inactive) |
| CCCCOc1ccc(/C=C/C(=O)OCC(=O)c2c(N)n(C)c(=O)n(C)c2=O)cc1OCC | 28.8 µM (inactive) |
| COCCNC(=S)N1CCc2cc(OC)c(OC)cc2C1COc1cc(C)cc(C)c1 (centres undefined) | 4.08 µM |
| CCOc1ccc(CCNC(=O)COC(=O)c2c(C)nn(-c3ccccc3)c2C)cc1OCC | < 0.5 µM |
| COc1ccc(CCNC(=O)[C@H](C)N2C(=O)N3CCc4c([nH]c5ccccc45)[C@@]3(C)C2=O)cc1OC | 1.78 µM |
| Cc1cc(N2CCOCC2)n2nc(C)c(-c3ccc(Cl)cc3)c2n1 | 1.31 µM |
| CCOc1ccccc1Nc1nnc(SC(C)C(=O)Nc2nc(-c3ccccc3)cs2)s1 (centres undefined) | 1.25 µM |

| SMILES | IC50 |
| --- | --- |
| CCOc1ccc(CCNC(=O)c2cc(-c3ccccc3)c(N3CCOCC3)s2)cc1OCC | < 0.5 µM |
| COc1cccc(CNC(=O)CCCc2c[nH]c3ccccc23)c1 | 6.6 µM (inactive) |
| O=C1C(NS(=O)(=O)c2ccccc2)=C(N2CCN(c3ccc(F)cc3)CC2)C(=O)c2ccccc21 | 1.78 µM |
| CCOc1ccc(CCNC(=O)CCNS(=O)(=O)c2ccc(Br)cc2)cc1OCC | 3.65 µM |
| CC(C)c1ccc(NC(=O)CSc2nc3ccccc3nc2N2CCCC2)cc1 | 2.08 µM |
| CCOc1ccc(CCNC(=O)/C=C/c2ccco2)cc1OCC | 1.05 µM |
| Cc1cc(C(=O)NC2CCCc3c2cnn3-c2cccc(C)c2C)c(C)o1 (centres undefined) | 2.23 µM |
| COc1ccc(-c2csc(NC(=O)c3ccc(OCC(=O)N4CCOCC4)c(OC)c3)n2)cc1 | 0.782 µM |
| COc1ccccc1NS(=O)(=O)c1ccc(N/N=C/c2c(C)nn(-c3ccccc3)c2N2CCCC2)c([N+](=O)[O-])c1 | < 0.5 µM |
| Cc1cccc(NC(=O)CSc2nc3ccccc3nc2N2CCCC2)c1 | 5.07 µM (inactive) |
| COC(=O)/C(=C\c1ccc2c(c1)c1ccccc1n2C)NC(=O)c1ccccc1 | 3.3 µM |
| COc1ccc(-c2csc(NC(=O)c3ccc(OCC(=O)N4CCOCC4)c(OC)c3)n2)cc1OC | 1.9 µM |
| CCOc1ccc(CCNC(=O)COC(=O)c2cc(OC)c(OC)c(OC)c2)cc1OCC | 0.559 µM |
| CCOc1ccccc1NC(=O)CCCNC(=O)Cn1cnc2sc(C)c(C)c2c1=O | 7.09 µM (inactive) |
| CCCOc1ccc(C(=O)OCC(=O)NCCc2ccc(OCC)c(OCC)c2)cc1OC | 0.593 µM |
| Cc1cc(C(=O)NC2CCCc3c2cnn3-c2ccc(C)c(C)c2)nc(C)n1 (centres undefined) | 2.81 µM |
| COc1ccc(CCNC(=O)c2cc3c(F)cccc3s2)cc1OC | 5.42 µM (inactive) |
| CCCCc1ccc(NC(=O)CSc2nnc(C)c(=O)n2N)cc1 | 1.27 µM |
| COc1ccccc1CNS(=O)(=O)c1ccc2c(c1)CC(C)N2C(=O)C1CCC1 (centres undefined) | 0.68 µM |
| COc1ccc(OC)c(NC(=O)Cc2coc3ccc4ccccc4c23)c1 | 11.4 µM (inactive) |
| CCc1ccc(NC(=O)CSc2nc3ccccc3nc2N2CCCC2)cc1 | 1.94 µM |
| CCCN1C(=O)/C(=C\C=C2\N(CC)c3ccccc3C2(C)C)SC1=S | < 0.5 µM |
| CC1CCCN(C2=C(NS(=O)(=O)c3ccc(Br)cc3)C(=O)c3ccccc3C2=O)C1 (centres undefined) | 0.927 µM |
| CC(C)(C)c1ccc(-c2csc(NNC3=NCCCCC3)n2)cc1 | 2.09 µM |
| CCOc1ccc(CCNC(=O)Nc2ccccc2)cc1OCC | 0.583 µM |

| SMILES | IC50 |
| --- | --- |
| CCOc1ccc(CCNC(=O)CCc2nnc3ccc(N4CCCC4)nn23)cc1OCC | 1.81 µM |
| O=C1C(NS(=O)(=O)c2cccs2)=C(N2CCN(c3cccc(C(F)(F)F)c3)CC2)C(=O)c2ccccc21 | 0.751 µM |
| CCOc1ccc2nc(-c3ccccc3)nc(SCC(=O)Nc3ncc(C)s3)c2c1 | < 0.5 µM |
| COc1ccc(C(C(=O)NC(C)(C)C)N(Cc2cccs2)C(=O)CCC(=O)Nc2cc(C)on2)cc1 (centres undefined) | 4.16 µM |
| CCN(CC(=O)Nc1ccccc1C(F)(F)F)C(=O)c1cc(-c2cccs2)nn1-c1ccccc1 | 2.03 µM |
| CCOc1ccc(CCNC(=O)Cn2ncn3nc(-c4ccc(OC)cc4)cc3c2=O)cc1OCC | < 0.5 µM |
| CCc1ccc(NC(=O)CNC(=O)[C@@H]2Cc3ccccc3CN2C(=O)OC(C)(C)C)cc1 | 5.02 µM (inactive) |
| CC1=C(C(=O)NC2CCCc3c2cnn3-c2cccc(C)c2C)OCCO1 (centres undefined) | 11.8 µM (inactive) |
| COc1ccc(CCNC(=O)c2cc(-c3ccccc3)c(N3CCOCC3)s2)c(OC)c1OC | < 0.5 µM |
| CCC(C)(C)NC(=O)C(c1ccc(OC)cc1)N(CC1CCCO1)C(=O)CCC(=O)Nc1cc(C)on1 (centres undefined) | 3.44 µM |
| COc1ccc(C(=O)OC(C)C(=O)NC(C)CCc2ccccc2)cc1OC (centres undefined) | 2.56 µM |
| CCOc1ccc(CCNC(=O)CCC(=O)N2CCOc3ccccc32)cc1OCC | 0.83 µM |
| Nc1nc(-c2ccccc2)c(N=Nc2cccc3ccccc23)s1 | 0.525 µM |
| c1ccc(-c2csc(NNC3=NCCCCC3)n2)cc1 | 0.702 µM |
| COc1ccc(Cl)cc1NC(=O)CN1C(=O)NC2(CCCC2)C1=O | 4.27 µM |
| COc1ccc(OC)c(CCNC(=O)C(C)n2nc(C)c3c(C)n(-c4ccc(C)cc4)nc3c2=O)c1 (centres undefined) | 1.59 µM |
| CCOc1ccc(CCNC(=O)CN2CCN(Cc3ccccc3C)C2=O)cc1OCC | 0.924 µM |
| Cc1ccc(CNC(=O)c2ccc(N3CCC4(CC3)CC(c3ccccc3)=NO4)c(NC(=O)c3ccc(Br)cc3)c2)cc1 | < 0.5 µM |
| CCOc1ccc(CCNC(=O)Cn2nc(C)n3cccc3c2=O)cc1OCC | 2 µM |
| CCNC(=S)N1CCc2cc(OC)c(OC)cc2C1COc1ccccc1OC (centres undefined) | 3.77 µM |
| COc1ccc(C(=O)OC(C)C(=O)Nc2cc(C(F)(F)F)ccc2Cl)c(OC)c1OC (centres undefined) | 0.85 µM |
| CCOc1ccc(CCNC(=O)COc2cc(=O)n(C)c3ccccc23)cc1OCC | 3.95 µM |
| CC(=O)Nc1ccc(-c2csc(NC(=O)Cc3cccc(F)c3)n2)cc1 | 1.8 µM |
| Cc1cccc(NC(=O)[C@H](C)NC(=O)[C@@H]2Cc3ccccc3CN2C(=O)OC(C)(C)C)c1 | 1.63 µM |
